Results published in article PMC8001668 (International Journal of Nanomedicine, 2021).

Experiments:
Plasma pharmacokinetics = assay type: in vivo; details: SD rats plasma, intraperitoneal, free group received DAS + ROZ
How it was run: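 Female SD rats (5 per group) got an intraperitoneal dose of either the free two-drug combination or the micelle formulation, at 5 mg/kg of the kinase inhibitor. Blood (0.3 mL) was taken from 0 min to 24 h and spun at 4000 rpm for 10 min. Plasma (100 µL) was mixed with methanol (300 µL) plus diclofenac sodium internal standard, spun, and analysed by HPLC. Parameters were derived from the concentration–time data.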

MCF-7 cells [1] = assay: In vitro cytotoxicity, MTT assay; assay type: cell-based, Human; details: for IC50: Homo sapiens
MDA-MB-231 cells [2] = assay: In vitro cytotoxicity, MTT assay; assay type: cell-based, Human; details: for IC50: Homo sapiens
MCF-7 cells [3] = assay: Transwell migration experiment; assay type: cell-based, Human; details: 24 h treatment
MDA-MB-231 cells [4] = assay: Transwell migration experiment; assay type: cell-based, Human; details: 24 h treatment

With Cc1nc(Nc2ncc(C(=O)Nc3c(C)cccc3Cl)s2)cc(N2CCN(CCO)CC2)n1 [DAS, Dasatinib] the “AUC0-∞ of DAS” value (Plasma pharmacokinetics; DAS 5 mg/kg) was 2380 ± 1120 ng·h/mL, the “AUC0–24 of DAS” value (Plasma pharmacokinetics; DAS 5 mg/kg) was 2260 ± 930 ng·h/mL and the IC50 (MCF-7 cells [1]; MCF7, 24 h) was 52 ± 6.83 µM. For the same molecule, the IC50 (MCF-7 cells [1]; MCF7, 48 h) was 31.2 ± 2.8 µM, the IC50 (MDA-MB-231 cells [2]; MDA-MB-231, 24 h) was 73.6 ± 3.8 µM and the IC50 (MDA-MB-231 cells [2]; MDA-MB-231, 48 h) was 64.7 ± 2.63 µM.

With CN(CCOc1ccc(CC2SC(=O)NC2=O)cc1)c1ccccn1 (centres unmarked) [ROZ, rosiglitazone] the “AUC0–24 of ROZ” value (Plasma pharmacokinetics; DAS dose 5 mg/kg) was 41060 ± 10850 ng·h/mL, the “AUC0–∞ of ROZ” value (Plasma pharmacokinetics; DAS dose 5 mg/kg) was 41340 ± 10680 ng·h/mL and the IC50 (MCF-7 cells [1]; MCF7, 48 h) was 102 ± 6.2 µM. The cell survival rate (MCF-7 cells [1]; MCF-7 cells, 24 h incubation) was “higher than 90%”, the “number of cells penetrating the membrane (migration)” value (MCF-7 cells [3]) was “significantly reduced” and the IC50 (MDA-MB-231 cells [2]; MDA-MB-231, 48 h) was 259 ± 27.5 µM. For the same molecule, the cell survival rate (MDA-MB-231 cells [2]; MDA-MB-231 cells, 24 h incubation) was “higher than 90%” and the “number of cells penetrating the membrane (migration)” value (MDA-MB-231 cells [4]) was “significantly reduced”.
